# Reference: ChEMBL document CHEMBL4028836, “Optimization of M4 positive allosteric modulators (PAMs): The discovery of VU0476406, a non-human primate in vivo tool compound for translational pharmacology” (Bioorg Med Chem Lett, 2017)
# How the values were obtained:
# [1] = target: T1, Muscarinic acetylcholine receptor M4 (Homo sapiens, UniProt P08173); assay: Positive allosteric modulation of human M4 receptor expressed in CHO cells coexpressing Gqi5 assessed as increase in acetylcholine-induced calcium mobilization; format: functional, cell-based; details: read-out: EC50
# T1 sequence (P08173 whole entry): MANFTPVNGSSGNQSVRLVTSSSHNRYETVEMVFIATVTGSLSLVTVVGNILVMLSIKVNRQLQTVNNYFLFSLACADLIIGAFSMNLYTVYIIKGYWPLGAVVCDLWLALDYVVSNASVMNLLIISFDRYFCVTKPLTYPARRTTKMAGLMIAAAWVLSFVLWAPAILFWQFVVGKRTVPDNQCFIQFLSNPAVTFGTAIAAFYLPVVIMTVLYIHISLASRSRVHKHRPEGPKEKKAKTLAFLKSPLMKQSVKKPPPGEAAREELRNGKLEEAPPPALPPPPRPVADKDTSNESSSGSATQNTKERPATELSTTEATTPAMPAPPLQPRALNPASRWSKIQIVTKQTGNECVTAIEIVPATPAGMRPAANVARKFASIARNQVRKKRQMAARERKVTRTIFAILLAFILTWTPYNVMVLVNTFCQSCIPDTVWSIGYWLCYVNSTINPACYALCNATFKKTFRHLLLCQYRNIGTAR
# Method in brief: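 Calcium mobilization in CHO cells expressing hM4 with Gqi5. Compound added in presence of a fixed EC20 concentration of acetylcholine. Values are means of three independent experiments, each run in triplicate.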
# [2] = target: T2, Cytochrome P450 1A2 (Homo sapiens, UniProt P05177); assay: Inhibition of CYP1A2 (unknown origin); format: ADME
# T2 sequence (P05177 whole entry): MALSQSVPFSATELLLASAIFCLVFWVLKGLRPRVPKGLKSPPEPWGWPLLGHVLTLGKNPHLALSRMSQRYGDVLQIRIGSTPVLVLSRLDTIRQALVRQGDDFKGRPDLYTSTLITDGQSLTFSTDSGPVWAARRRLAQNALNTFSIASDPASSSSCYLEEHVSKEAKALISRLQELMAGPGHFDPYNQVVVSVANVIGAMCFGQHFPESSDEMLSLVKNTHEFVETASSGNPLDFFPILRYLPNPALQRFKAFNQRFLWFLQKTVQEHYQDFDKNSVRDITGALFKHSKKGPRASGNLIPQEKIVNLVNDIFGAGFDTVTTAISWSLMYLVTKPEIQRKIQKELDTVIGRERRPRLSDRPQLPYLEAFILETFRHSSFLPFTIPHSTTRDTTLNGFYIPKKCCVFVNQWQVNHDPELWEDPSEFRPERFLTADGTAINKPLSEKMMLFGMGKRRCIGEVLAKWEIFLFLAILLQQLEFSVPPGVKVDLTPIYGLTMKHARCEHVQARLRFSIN
# [3] = target: Cytochrome P450 2C9 (Homo sapiens, UniProt P11712); assay: Inhibition of CYP2C9 (unknown origin); format: ADME
# [4] = target: Cytochrome P450 3A4 (Homo sapiens, UniProt P08684); assay: Inhibition of CYP3A4 (unknown origin); format: ADME
# [5] = tested on: Rattus norvegicus; assay: Elimination half-life in Sprague-Dawley rat at 0.1 to 1 mg/kg, iv; format: ADME, organism-based; details: in vivo
# [6] = tested on: Rattus norvegicus; assay: Volume of distribution at steady state […] in Sprague-Dawley rat at 0.1 to 1 mg/kg, iv; format: ADME, organism-based; details: in vivo
# Method in brief: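 IV pharmacokinetics in Sprague-Dawley rats at 0.1–1.0 mg/kg. CLp, elimination t½ and Vss derived.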
# [7] = Positive allosteric modulation of dog M4 receptor assessed as increase in acetylcholine-induced calcium mobilization; set-up: species or system Canis lupus familiaris
# Method in brief: (§1)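 M4 PAM concentration-response curves measured by calcium mobilization at the stated species' receptor. Potency reported as EC50/pEC50 and efficacy as % of acetylcholine maximum.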
# [8] = Positive allosteric modulation of cynomolgus monkey M4 receptor assessed as increase in acetylcholine-induced calcium mobilization; set-up: species or system Macaca fascicularis; method in brief: as §1
# [9] = target: Muscarinic acetylcholine receptor M1 (Homo sapiens, UniProt P11229); assay: Activity at human M1 receptor
# [10] = target: Muscarinic acetylcholine receptor M3 (Homo sapiens, UniProt P20309); assay: Activity at human M3 receptor
# [11] = target: Muscarinic acetylcholine receptor M5 (Homo sapiens, UniProt P08912); assay: Activity at human M5 receptor
# [12] = target: Voltage-gated inwardly rectifying potassium channel KCNH2 (Homo sapiens, UniProt Q12809); assay: Inhibition of human ERG
# [13] = tested on: Salmonella typhimurium; assay: Mutagenicity in Salmonella typhimurium TA98 by mini-Ames test; format: toxicity; details: salmonella enterica subsp. enterica serovar typhimurium
# Method in brief: (§2)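 Mini-Ames mutagenicity assay in Salmonella typhimurium strains TA98 and TA100, run with and without S9 metabolic activation.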
# [14] = tested on: Salmonella typhimurium; assay: Mutagenicity in Salmonella typhimurium TA100 in absence of S9 fraction by mini-Ames test; format: toxicity; details: salmonella enterica subsp. enterica serovar typhimurium; method in brief: as §2
# [15] = target: CYP2B6 (Homo sapiens, UniProt P20813); assay: Induction of CYP2B6 in cryopreserved human hepatocytes measured after 48 hrs; format: ADME, cell-based
# Method in brief: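 Cryopreserved human hepatocytes incubated for 48 hr, with enzyme activity as read-out. Induction expressed as EC50 and Emax.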
# [16] = Oral bioavailability in rat at 10 mg/kg; format: ADME, organism-based; details: in vivo
# Method in brief: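 Rat oral bioavailability from a 10 mg/kg solution dose. Separately, the HCl salt was dosed as a suspension.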
# [17] = Ratio of unbound CSF to plasma concentration in dog at 3 mg/kg, iv or po at 2 hrs post dose; format: ADME, organism-based, Canis lupus familiaris
# Method in brief: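 CNS penetration in dog by terminal study at 2.0 hr. Brain:plasma Kp, Kp,uu and unbound CSF:plasma ratio determined.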
# [18] = Drug metabolism in dog cryopreserved hepatocytes assessed as metabolite M1 formation; format: ADME, cell-based, Canis lupus familiaris, Hepatocyte
# [19] = Drug metabolism in rat cryopreserved hepatocytes assessed as metabolite M1 formation; format: ADME, cell-based, Hepatocyte
# [20] = Drug metabolism in cynomolgus monkey cryopreserved hepatocytes assessed as metabolite M2 formation; format: ADME, cell-based, Macaca fascicularis, Hepatocyte
# [21] = Drug metabolism in human cryopreserved hepatocytes assessed as metabolite M2 formation; format: ADME, cell-based, Hepatocyte
# [22] = Drug metabolism in rat cryopreserved hepatocytes assessed as metabolite M3 formation; format: ADME, cell-based, Hepatocyte
# [23] = Drug metabolism in cynomolgus monkey cryopreserved hepatocytes assessed as metabolite M3 formation; format: ADME, cell-based, Macaca fascicularis, Hepatocyte
# [24] = Drug metabolism in human cryopreserved hepatocytes assessed as metabolite M3 formation; format: ADME, cell-based, Hepatocyte
# [25] = Drug metabolism in rat cryopreserved hepatocytes assessed as metabolite M4 formation; format: ADME, cell-based, Hepatocyte
# [26] = Drug metabolism in cynomolgus monkey cryopreserved hepatocytes assessed as metabolite M4 formation; format: ADME, cell-based, Macaca fascicularis, Hepatocyte
# [27] = Drug metabolism in human cryopreserved hepatocytes assessed as metabolite M4 formation; format: ADME, cell-based, Hepatocyte
# [28] = Drug metabolism in cynomolgus monkey cryopreserved hepatocytes assessed as metabolite M5 formation; format: ADME, cell-based, Macaca fascicularis, Hepatocyte
# [29] = Drug metabolism in human cryopreserved hepatocytes assessed as metabolite M5 formation; format: ADME, cell-based, Hepatocyte
# [30] = Drug metabolism in cynomolgus monkey cryopreserved hepatocytes assessed as metabolite M6 formation; format: ADME, cell-based, Macaca fascicularis, Hepatocyte
# [31] = Drug metabolism in human cryopreserved hepatocytes assessed as metabolite M7 formation; format: ADME, cell-based, Hepatocyte
# [32] = Drug metabolism in human cryopreserved hepatocytes assessed as metabolite M8 formation; format: ADME, cell-based, Hepatocyte
# [33] = Glutathione reactivity in human hepatic microsomes assessed as GSH-adduct formation; format: ADME, Liver, Microsome
# [34] = Aqueous solubility of the compound at pH 7.4; format: physicochemical; details: buffer
# [35] = Unbound plasma concentration in human; format: ADME, cell-free
# [36] = Unbound plasma concentration in rat; format: ADME, cell-free
# Sequence of Muscarinic acetylcholine receptor M3 (P20309 whole entry): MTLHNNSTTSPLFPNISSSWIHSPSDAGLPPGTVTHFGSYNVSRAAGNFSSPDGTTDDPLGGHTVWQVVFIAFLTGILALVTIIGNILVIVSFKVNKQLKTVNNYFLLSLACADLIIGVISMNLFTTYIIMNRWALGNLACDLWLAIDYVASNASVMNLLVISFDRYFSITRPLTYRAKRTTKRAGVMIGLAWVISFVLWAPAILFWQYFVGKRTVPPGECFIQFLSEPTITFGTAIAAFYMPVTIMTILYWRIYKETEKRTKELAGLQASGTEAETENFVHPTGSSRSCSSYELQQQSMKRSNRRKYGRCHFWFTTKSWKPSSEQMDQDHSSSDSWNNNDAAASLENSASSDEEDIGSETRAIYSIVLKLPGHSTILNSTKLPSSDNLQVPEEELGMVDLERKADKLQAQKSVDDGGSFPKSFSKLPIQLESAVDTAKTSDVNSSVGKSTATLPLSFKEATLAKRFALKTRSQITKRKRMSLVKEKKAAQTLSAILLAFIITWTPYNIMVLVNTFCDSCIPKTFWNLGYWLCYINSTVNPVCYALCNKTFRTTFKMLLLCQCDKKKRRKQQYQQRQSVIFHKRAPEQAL
# Sequence of Muscarinic acetylcholine receptor M1 (P11229 whole entry): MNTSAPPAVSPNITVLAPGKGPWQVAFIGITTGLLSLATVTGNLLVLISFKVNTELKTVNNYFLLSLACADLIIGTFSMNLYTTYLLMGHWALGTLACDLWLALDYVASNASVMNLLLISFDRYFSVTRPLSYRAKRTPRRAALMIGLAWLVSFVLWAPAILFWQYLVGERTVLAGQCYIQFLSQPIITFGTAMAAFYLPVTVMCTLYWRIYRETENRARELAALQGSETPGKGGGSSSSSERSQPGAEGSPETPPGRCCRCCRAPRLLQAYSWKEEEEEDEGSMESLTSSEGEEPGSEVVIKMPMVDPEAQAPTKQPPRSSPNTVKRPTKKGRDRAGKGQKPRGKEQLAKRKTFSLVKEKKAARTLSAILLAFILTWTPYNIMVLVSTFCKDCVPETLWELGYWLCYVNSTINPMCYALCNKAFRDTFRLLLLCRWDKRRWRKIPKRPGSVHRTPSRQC
# Sequence of Cytochrome P450 2C9 (P11712 whole entry): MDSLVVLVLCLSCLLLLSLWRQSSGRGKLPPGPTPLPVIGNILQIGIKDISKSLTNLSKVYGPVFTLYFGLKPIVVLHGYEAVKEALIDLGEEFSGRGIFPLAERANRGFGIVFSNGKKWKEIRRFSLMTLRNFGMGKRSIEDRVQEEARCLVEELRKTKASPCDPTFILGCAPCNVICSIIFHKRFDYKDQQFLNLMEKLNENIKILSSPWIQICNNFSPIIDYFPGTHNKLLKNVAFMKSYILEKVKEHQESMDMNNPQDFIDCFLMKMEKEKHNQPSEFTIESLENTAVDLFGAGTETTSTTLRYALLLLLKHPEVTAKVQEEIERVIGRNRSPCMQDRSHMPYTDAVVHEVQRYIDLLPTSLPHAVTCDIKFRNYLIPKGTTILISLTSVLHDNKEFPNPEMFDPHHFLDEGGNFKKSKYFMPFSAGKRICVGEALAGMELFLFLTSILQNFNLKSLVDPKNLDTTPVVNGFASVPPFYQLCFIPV
# Sequence of CYP2B6 (P20813 whole entry): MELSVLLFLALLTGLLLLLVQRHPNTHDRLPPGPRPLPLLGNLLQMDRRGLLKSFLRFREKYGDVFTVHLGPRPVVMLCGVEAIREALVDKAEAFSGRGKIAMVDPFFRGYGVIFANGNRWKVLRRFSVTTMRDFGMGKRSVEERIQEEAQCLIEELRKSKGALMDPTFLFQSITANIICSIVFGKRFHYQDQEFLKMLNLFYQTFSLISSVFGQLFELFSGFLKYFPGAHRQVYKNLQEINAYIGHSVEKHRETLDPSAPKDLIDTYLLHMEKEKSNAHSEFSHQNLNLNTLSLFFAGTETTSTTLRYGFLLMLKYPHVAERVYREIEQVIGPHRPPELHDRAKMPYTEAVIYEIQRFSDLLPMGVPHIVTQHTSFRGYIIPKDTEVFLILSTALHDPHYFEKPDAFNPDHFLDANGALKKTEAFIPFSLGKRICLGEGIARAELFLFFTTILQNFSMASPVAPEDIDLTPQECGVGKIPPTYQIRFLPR
# Sequence of Voltage-gated inwardly rectifying potassium channel KCNH2 (Q12809 whole entry): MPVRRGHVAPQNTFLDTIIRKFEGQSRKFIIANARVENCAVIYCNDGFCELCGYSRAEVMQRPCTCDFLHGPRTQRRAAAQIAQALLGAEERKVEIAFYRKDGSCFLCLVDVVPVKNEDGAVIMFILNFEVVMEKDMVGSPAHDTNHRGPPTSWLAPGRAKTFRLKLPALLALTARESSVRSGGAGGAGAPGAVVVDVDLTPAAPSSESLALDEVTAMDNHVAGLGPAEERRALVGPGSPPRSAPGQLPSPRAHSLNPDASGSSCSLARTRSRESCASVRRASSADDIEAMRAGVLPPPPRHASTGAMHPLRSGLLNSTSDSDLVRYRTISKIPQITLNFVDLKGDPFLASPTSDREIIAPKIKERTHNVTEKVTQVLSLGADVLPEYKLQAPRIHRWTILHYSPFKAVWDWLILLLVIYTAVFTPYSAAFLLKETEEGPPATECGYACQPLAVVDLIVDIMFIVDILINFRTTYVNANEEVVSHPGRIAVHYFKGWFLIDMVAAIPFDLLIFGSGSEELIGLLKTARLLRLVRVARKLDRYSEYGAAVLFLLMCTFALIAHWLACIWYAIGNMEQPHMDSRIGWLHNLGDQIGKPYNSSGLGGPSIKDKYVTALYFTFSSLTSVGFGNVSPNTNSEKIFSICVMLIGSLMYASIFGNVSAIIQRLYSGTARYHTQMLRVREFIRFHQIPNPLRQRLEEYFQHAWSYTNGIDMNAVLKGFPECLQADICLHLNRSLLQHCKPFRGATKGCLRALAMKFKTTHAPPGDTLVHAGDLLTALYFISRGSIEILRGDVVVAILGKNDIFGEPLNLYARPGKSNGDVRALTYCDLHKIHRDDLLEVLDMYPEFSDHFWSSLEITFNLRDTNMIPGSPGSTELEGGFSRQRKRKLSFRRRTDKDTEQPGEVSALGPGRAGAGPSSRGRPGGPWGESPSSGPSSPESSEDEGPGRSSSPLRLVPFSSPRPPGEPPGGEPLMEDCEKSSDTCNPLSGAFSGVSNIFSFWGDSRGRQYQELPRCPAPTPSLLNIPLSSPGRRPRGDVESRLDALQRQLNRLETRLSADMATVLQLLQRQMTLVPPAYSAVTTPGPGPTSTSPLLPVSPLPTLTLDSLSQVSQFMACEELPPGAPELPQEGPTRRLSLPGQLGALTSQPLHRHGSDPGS
# Sequence of Cytochrome P450 3A4 (P08684 whole entry): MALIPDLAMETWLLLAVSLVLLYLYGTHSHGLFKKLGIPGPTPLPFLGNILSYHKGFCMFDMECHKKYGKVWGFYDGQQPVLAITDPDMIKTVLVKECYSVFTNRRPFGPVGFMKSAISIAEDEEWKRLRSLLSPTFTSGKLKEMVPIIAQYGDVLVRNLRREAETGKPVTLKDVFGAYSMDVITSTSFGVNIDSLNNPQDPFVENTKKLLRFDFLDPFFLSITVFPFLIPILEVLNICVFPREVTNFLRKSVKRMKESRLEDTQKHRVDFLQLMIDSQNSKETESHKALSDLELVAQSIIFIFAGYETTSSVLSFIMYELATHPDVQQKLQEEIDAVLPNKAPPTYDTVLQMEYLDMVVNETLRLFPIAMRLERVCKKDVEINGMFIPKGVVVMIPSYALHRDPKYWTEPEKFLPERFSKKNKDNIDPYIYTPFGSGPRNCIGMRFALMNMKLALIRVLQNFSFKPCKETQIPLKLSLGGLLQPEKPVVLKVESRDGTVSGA
# Sequence of Muscarinic acetylcholine receptor M5 (P08912 whole entry): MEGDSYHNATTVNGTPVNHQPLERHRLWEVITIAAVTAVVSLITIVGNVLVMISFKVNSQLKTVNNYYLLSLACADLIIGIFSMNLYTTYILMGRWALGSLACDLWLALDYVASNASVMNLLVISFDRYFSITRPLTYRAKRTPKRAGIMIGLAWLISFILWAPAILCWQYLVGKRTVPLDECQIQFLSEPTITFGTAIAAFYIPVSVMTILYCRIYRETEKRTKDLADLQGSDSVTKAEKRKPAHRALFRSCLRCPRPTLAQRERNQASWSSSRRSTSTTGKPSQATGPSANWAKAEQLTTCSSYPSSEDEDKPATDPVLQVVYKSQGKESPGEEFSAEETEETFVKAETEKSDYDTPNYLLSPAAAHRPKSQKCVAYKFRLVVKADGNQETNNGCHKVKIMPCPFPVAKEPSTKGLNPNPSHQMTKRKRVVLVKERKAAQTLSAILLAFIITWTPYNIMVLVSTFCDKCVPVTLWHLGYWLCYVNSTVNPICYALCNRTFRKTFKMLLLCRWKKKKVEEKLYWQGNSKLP
smiles,measurement,setting,value
Cc1nnc2sc(C(=O)NCc3ccc(-c4cccnc4F)cc3)c(N)c2c1C,EC50,[1],0.091 µM
same,IC50,[2],11 µM
same,IC50,[3],> 30 µM
same,IC50,[4],> 30 µM
same,beta t1/2,[5],2.7 h
same,Vdss,[6],0.34 L/kg
same,EC50,[7],0.111 µM
same,pEC50,[7],6.95
same,pEC50,[8],7.06
same,EC50,[9],> 30 µM
same,EC50,[10],> 30 µM
same,EC50,[11],> 30 µM
same,IC50,[12],> 33 µM
same,Activity,[13],Non-Toxic
same,Activity,[14],Non-Toxic
same,EC50 at 48 h,[15],> 50 µM
same,bioavailability,[16],61%
same,Kp uu at 2 h,[17],4.8
same,Drug metabolism,[18],Metabolite_Detected
same,Drug metabolism,[19],Metabolite_Detected
same,Drug metabolism,[20],Metabolite_Detected
same,Drug metabolism,[21],Metabolite_Detected
same,Drug metabolism,[22],Metabolite_Detected
same,Drug metabolism,[23],Metabolite_Detected
same,Drug metabolism,[24],Metabolite_Detected
same,Drug metabolism,[25],Metabolite_Detected
same,Drug metabolism,[26],Metabolite_Detected
same,Drug metabolism,[27],Metabolite_Detected
same,Drug metabolism,[28],Metabolite_Detected
same,Drug metabolism,[29],Metabolite_Detected
same,Drug metabolism,[30],Metabolite_Detected
same,Drug metabolism,[31],Metabolite_Detected
same,Drug metabolism,[32],Metabolite_Detected
same,Activity,[33],Not Active
same,solubility,[34],< 0.5 µM
same,fraction unbound,[35],0.011
same,fraction unbound,[36],0.002
